Converted amounts (≈) assume the structure as drawn.
System: Mycolicibacterium smegmatis
Experiment: Antimicrobial activity against wild-type Mycobacterium smegmatis SMR5 by microplate Alamar blue assay
Assay type: functional
In short: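 M. smegmatis SMR5 carried either control plasmid pMS2 or rv0194 expression vector pML655. Cells were grown at 37°C in Middlebrook 7H9 with 0.2% glycerol and 0.05% Tween 80, then tested by microplate Alamar blue assay. MIC was the lowest antibiotic concentration reducing culture viability by ≥90%, read by fluorescence (ex 530/em 590 nm, room temperature).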

SMILES	MIC
CC[C@H]1OC(=O)[C@H](C)[C@@H](O[C@H]2C[C@@](C)(OC)[C@@H](O)[C@H](C)O2)[C@H](C)[C@@H](O[C@@H]2O[C@H](C)C[C@H](N(C)C)[C@H]2O)[C@](C)(O)C[C@@H](C)C(=O)[C@H](C)[C@@H](O)[C@]1(C)O [ERYTHROMYCIN]	2.5 mg/L (≈ 3.41 µM)
CN[C@H](CC(C)C)C(=O)N[C@H]1C(=O)N[C@@H](CC(N)=O)C(=O)N[C@H]2C(=O)N[C@H]3C(=O)N[C@H](C(=O)N[C@H](C(=O)O)c4cc(O)cc(O)c4-c4cc3ccc4O)[C@H](O)c3ccc(c(Cl)c3)Oc3cc2cc(c3O[C@@H]2O[C@H](CO)[C@@H](O)[C@H](O)[C@H]2O[C@H]2C[C@](C)(N)[C@H](O)[C@H](C)O2)Oc2ccc(cc2Cl)[C@H]1O [VANCOMYCIN]	1.25 mg/L (≈ 0.863 µM)
CN(C)[C@@H]1C(O)=C(C(N)=O)C(=O)[C@@]2(O)C(O)=C3C(=O)c4c(O)cccc4[C@@](C)(O)[C@H]3C[C@@H]12 [TETRACYCLINE]	0.3 mg/L (≈ 0.675 µM)
CC1(C)S[C@@H]2[C@H](NC(=O)[C@H](N)c3ccccc3)C(=O)N2[C@H]1C(=O)O [AMPICILLIN]	125 mg/L (≈ 358 µM)
CO[C@@H]1[C@@H](OC(N)=O)[C@@H](O)[C@H](Oc2ccc3c(O)c(NC(=O)c4ccc(O)c(CC=C(C)C)c4)c(=O)oc3c2C)OC1(C)C [NOVOBIOCIN]	4 mg/L (≈ 6.53 µM)
O=C(N[C@H](CO)[C@H](O)c1ccc([N+](=O)[O-])cc1)C(Cl)Cl [CHLORAMPHENICOL]	32 mg/L (≈ 99 µM)

Reference: ChEMBL document CHEMBL1275448, “Identification of a novel multidrug efflux pump of Mycobacterium tuberculosis” (2008)
